The target in series [1] is T1, Peroxisome proliferator-activated receptor alpha (Homo sapiens, UniProt Q07869).
T1 sequence (Q07869 whole entry): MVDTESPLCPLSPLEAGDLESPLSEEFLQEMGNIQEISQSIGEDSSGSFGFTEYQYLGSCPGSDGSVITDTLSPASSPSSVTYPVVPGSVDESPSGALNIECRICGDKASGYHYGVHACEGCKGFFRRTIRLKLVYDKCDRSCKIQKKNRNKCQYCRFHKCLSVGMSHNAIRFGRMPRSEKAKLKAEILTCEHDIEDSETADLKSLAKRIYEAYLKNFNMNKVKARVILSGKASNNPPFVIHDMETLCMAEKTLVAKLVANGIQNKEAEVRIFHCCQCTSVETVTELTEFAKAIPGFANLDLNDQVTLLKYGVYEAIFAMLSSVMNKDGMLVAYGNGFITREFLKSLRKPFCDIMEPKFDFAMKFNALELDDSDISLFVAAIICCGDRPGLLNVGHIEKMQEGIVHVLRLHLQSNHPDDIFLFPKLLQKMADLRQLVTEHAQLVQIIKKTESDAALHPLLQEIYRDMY
Description: Agonist activity at recombinant human PPARalpha LBD (168 to 468 residues) expressed in African green monkey COS-1 cells incubated for 18 hrs by luciferase reporter gene assay. It counts as cell-based. An outline of the steps: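 Transient Gal4 one-hybrid assay in COS-1 cells (7×10^4 per well), transfected 24 h after seeding. Plasmids were Gal4-DBD fused to the human nuclear receptor LBD, a 5×UAS-SV40 luciferase reporter and pRL-CMV Renilla control. Ligand in DMSO (final 0.1%) was added 5 h post-transfection. Dual-luciferase activity was read after 18 h, expressed as RLU, from three biological replicates in quadruplicate.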
In general terms: Reporter assays use an easily measured gene product as a stand-in for the process of interest.

Series [2] in a line: Cytotoxicity against African green monkey COS-1 cells assessed as cell viability at EC50 concentration for PPAR activation assay by XTT assay. As to conditions: chlorocebus aethiops, read-out: Activity. It is filed as cell-based. A digest of the protocol:
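Run on COS-1 cells treated in parallel with the Gal4-LBD PPAR reporter assays. Metabolic NAD(P)H flux was measured by kit XTT assay per the maker's protocol. Absorbance was read at 450/690 nm.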

The nature of series [3]: Cytotoxicity against African green monkey COS-1 cells assessed as cell viability at EC50 concentration for PPAR activation assay by LDH assay. It is filed as cell-based. As to conditions: chlorocebus aethiops, read-out: Activity. An outline of the steps: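 Assayed in the same COS-1 cultures as the Gal4-LBD PPAR reporter assays. Lactate dehydrogenase released into the medium was measured with a commercial kit per the maker's protocol. Absorbance was read at 492/750 nm.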

Series [4] has as its target T2, Peroxisome proliferator-activated receptor gamma (Homo sapiens) (UniProt P37231).
T2 sequence (whole entry): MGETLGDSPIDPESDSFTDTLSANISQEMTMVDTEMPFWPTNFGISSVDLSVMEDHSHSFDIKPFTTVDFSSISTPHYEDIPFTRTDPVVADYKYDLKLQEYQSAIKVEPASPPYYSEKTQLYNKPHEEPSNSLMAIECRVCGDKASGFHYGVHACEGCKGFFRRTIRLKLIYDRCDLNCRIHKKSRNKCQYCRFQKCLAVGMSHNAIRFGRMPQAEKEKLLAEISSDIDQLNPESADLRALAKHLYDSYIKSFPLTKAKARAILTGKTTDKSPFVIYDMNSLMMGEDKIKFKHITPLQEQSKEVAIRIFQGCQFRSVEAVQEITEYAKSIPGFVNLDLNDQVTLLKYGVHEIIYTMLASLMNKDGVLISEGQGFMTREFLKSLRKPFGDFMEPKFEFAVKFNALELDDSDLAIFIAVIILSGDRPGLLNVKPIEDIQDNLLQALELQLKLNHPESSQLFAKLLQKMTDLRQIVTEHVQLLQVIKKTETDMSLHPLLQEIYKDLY
The experiment in a line: Agonist activity at human PPARgamma in 8 day differentiated human SGBS cells assessed as decrease in CXCL5 gene expression at 2 uM incubated for 24 hrs by SYBR-green based qPCR analysis. Background: Real-time PCR tracks product formation cycle by cycle.

Series [5] addresses T2, Peroxisome proliferator-activated receptor gamma (Homo sapiens). Description: Agonist activity at human PPARgamma in 8 day differentiated human SGBS cells assessed as decrease in […] gene expression at 2 uM incubated for 24 hrs by SYBR-green based qPCR analysis.
For series [6] the target is unchanged. Description: Agonist activity at human PPARgamma in 8 day differentiated human SGBS cells assessed as decrease in TNF gene expression at 2 uM incubated for 24 hrs by SYBR-green based qPCR analysis.
For series [7] the target is unchanged. The experiment in a line: Agonist activity at human PPARgamma in 8 day differentiated human SGBS cells assessed as decrease in IL-1 beta gene expression at 2 uM incubated for 24 hrs by SYBR-green based qPCR analysis.
Series [8] shares this target. The experiment in a line: Agonist activity at human PPARgamma in 8 day differentiated human SGBS cells assessed as decrease in CXCL1 gene expression at 2 uM incubated for 24 hrs by SYBR-green based qPCR analysis.

The record followed here is ChEMBL document CHEMBL4715825, “Synthesis and biological evaluations of marine oxohexadecenoic acids: PPARα/γ dual agonism and anti-diabetic target gene effects” (Eur J Med Chem, 2018).

Active and inactive are the calls of the source. No cut-off for these calls is given here.

A word on the EC50: it is the concentration giving half of the maximal effect. As to `CCCCCCCCCCCCCCCC(=O)O` [PALMITIC ACID], the EC50 in series [1] was found to be 35 µM. Also, the viability in series [2] was > 90%; in series [3], > 95%.

As for `Cc1cccc(Nc2cc(Cl)nc(SCC(=O)O)n2)c1C` [PIRINIXIC ACID], the viability in series [2] and in series [3] was > 95% each time.

Take `CN(CCOc1ccc(CC2SC(=O)NC2=O)cc1)c1ccccn1` (configuration not stated) [ROSIGLITAZONE]: the viability in series [2] and in series [3] was > 95% in each case. Also, the result in series [4], in series [5], in series [6], in series [7] and in series [8] was inactive.
